Data reported in ChEMBL document CHEMBL3352487, “Synthesis, antibacterial activity, and biological evaluation of formyl hydroxyamino derivatives as novel potent peptide deformylase inhibitors against drug-resistant bacteria” (Eur J Med Chem, 2014).
Converted amounts (≈) assume the structure as drawn.

Tests used:
[1] = tested on: Staphylococcus aureus; test: Antimicrobial activity against methicillin-susceptible Staphylococcus aureus after 24 hrs by broth microdilution method; type: functional
In short: (§1)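 Broth microdilution following NCCLS M7-A4; ATCC strains and clinical isolates from a provincial hospital.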

[2] = tested on: Haemophilus influenzae; test: Antimicrobial activity against Haemophilus influenzae Q1 after 24 hrs by broth microdilution method; type: functional; details: Q1, 24 h; in short: as §1
[3] = tested on: Staphylococcus aureus; test: Antimicrobial activity against Staphylococcus aureus ATCC 33591 in septicemia mouse model assessed as mortality of host at 5 mg/kg administered intragastrically measured after 14 days relative to control; type: functional; details: ATCC 33591, po, 336 h, route intragastric
In short: (§2)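 Septicemia model: outbred mice inoculated i.p. with a 90–100% lethal dose (5 × 10^6 CFU/mL) in 0.5 mL brain heart infusion broth with 5% mucin. Drug in 20% DMSO given intragastrically after infection at 5, 10 or 20 mg/kg, 0.1 mL. Six mice per dose; cumulative mortality over 14 days; ED50 derived.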

[4] = Oral bioavailability in Sprague-Dawley rat at 25 mg/kg; type: ADME, organism-based; details: in vivo
[5] = tested on: Escherichia coli; test: Antimicrobial activity against Escherichia coli isolate 1 after 24 hrs by broth microdilution method; type: functional; details: isolate 1, 24 h; in short: as §1
[6] = tested on: Streptococcus pneumoniae; test: Antimicrobial activity against Streptococcus pneumoniae 1629 after 24 hrs by broth microdilution method; type: functional; details: Streptococcus pneumoniae, 1629, 24 h; in short: as §1
[7] = Tmax in Sprague-Dawley rat at 25 mg/kg, po; type: ADME, organism-based; design: dose 25 mg/kg, route oral; details: in vivo
[8] = tested on: Haemophilus influenzae; test: Antimicrobial activity against AcrA-deficient Haemophilus influenzae H128 after 24 hrs by broth microdilution method; type: functional; details: H128, 24 h; in short: as §1
[9] = tested on: Staphylococcus aureus; test: Antimicrobial activity against methicillin-resistant Staphylococcus aureus after 24 hrs by broth microdilution method; type: functional
In short: (§3)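 Broth microdilution following NCCLS M7-A4, using ATCC strains and clinical isolates from a provincial hospital.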

[10] = AUC (0 to t) in Sprague-Dawley rat at 25 mg/kg, po; type: ADME, organism-based; design: dose 25 mg/kg, route oral; details: plasma
[11] = Half life in Sprague-Dawley rat at 5 mg/kg, iv; type: ADME, organism-based; design: dose 5 mg/kg, route intravenous; details: in vivo
[12] = tested on: Enterococcus faecalis; test: Antimicrobial activity against Enterococcus faecalis Isolate 1 after 24 hrs by broth microdilution method; type: functional; details: Isolate 1, 24 h; in short: as §1
[13] = tested on: Streptococcus pyogenes; test: Antimicrobial activity against Streptococcus pyogenes 1308007P after 24 hrs by broth microdilution method; type: functional; in short: as §1
[14] = biological target: T1, hERG (KCNH2) (Homo sapiens, UniProt Q12809); test: Inhibition of human ERG at 1 uM
[15] = AUC (0 to t) in Sprague-Dawley rat at 5 mg/kg, iv; type: ADME, organism-based; design: dose 5 mg/kg, route intravenous; details: plasma
[16] = tested on: Escherichia coli; test: Antimicrobial activity against Escherichia coli isolate 2 after 24 hrs by broth microdilution method; type: functional; details: isolate 2, 24 h; in short: as §1
[17] = Clearance in Sprague-Dawley rat at 5 mg/kg, iv; type: ADME, organism-based; design: dose 5 mg/kg, route intravenous; details: in vivo
[18] = Half life in Sprague-Dawley rat at 25 mg/kg, po; type: ADME, organism-based; design: dose 25 mg/kg, route oral; details: in vivo
[19] = tested on: Staphylococcus aureus; test: Antimicrobial activity against Staphylococcus aureus WCUH29 after 24 hrs by broth microdilution method; type: functional; details: WCUH29, 24 h; in short: as §1
[20] = tested on: Staphylococcus aureus; test: Antimicrobial activity against Staphylococcus aureus ATCC 33591 in septicemia mouse model administered intragastrically measured after 14 days; type: functional; details: ATCC 33591, po, 336 h
[21] = tested on: Staphylococcus aureus; test: Antimicrobial activity against Staphylococcus aureus ATCC 33591 in septicemia mouse model assessed as mortality of host at 20 mg/kg administered intragastrically measured after 14 days relative to control; type: functional; details: ATCC 33591, po, 336 h, route intragastric; in short: as §2
[22] = tested on: Streptococcus pneumoniae; test: Antimicrobial activity against Streptococcus pneumoniae ERY2 after 24 hrs by broth microdilution method; type: functional; details: ERY2, 24 h; in short: as §1
[23] = tested on: Staphylococcus aureus; test: Antimicrobial activity against Staphylococcus aureus OXFORD after 24 hrs by broth microdilution method; type: functional; in short: as §3
[24] = tested on: Enterococcus faecium; test: Antimicrobial activity against Enterococcus faecium X7501 after 24 hrs by broth microdilution method; type: functional; details: X7501, 24 h; in short: as §1
[25] = Volume of distribution at steady state in Sprague-Dawley rat at 5 mg/kg, iv; type: ADME, organism-based; design: dose 5 mg/kg, route intravenous; details: in vivo, read-out: Vdss
[26] = tested on: Escherichia coli; test: Antimicrobial activity against Escherichia coli isolate 3 after 24 hrs by broth microdilution method; type: functional; details: isolate 3, 24 h; in short: as §1
[27] = tested on: Streptococcus pneumoniae; test: Antimicrobial activity against Streptococcus pneumoniae N1387 after 24 hrs by broth microdilution method; type: functional; details: N1387, 24 h; in short: as §1
[28] = Cmax in Sprague-Dawley rat at 25 mg/kg, po; type: ADME, organism-based; design: dose 25 mg/kg, route oral; details: in vivo
[29] = AUC (0 to infinity) in Sprague-Dawley rat at 5 mg/kg, iv; type: ADME, organism-based; design: time infinity, dose 5 mg/kg, route intravenous; details: plasma
[30] = AUC (0 to infinity) in Sprague-Dawley rat at 25 mg/kg, po; type: ADME, organism-based; design: dose 25 mg/kg, route oral, time infinity; details: plasma
[31] = Mean residence time (0 to t) in Sprague-Dawley rat at 25 mg/kg, po; type: ADME, organism-based; design: dose 25 mg/kg, route oral; details: in vivo
[32] = Fraction unbound in CD1 mouse plasma at 2 uM by equilibrium dialysis; type: ADME, cell-free
In short: (§4)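 Pooled CD-1 mouse plasma spiked to 2 µM final, equilibrium dialysis in triplicate against 100 mM PBS pH 7.4, 4 h at 37 °C with rotation; matrix-matched samples acetonitrile-precipitated, LC-MS/MS with internal standards. Unbound = free/total ×100; recovery = (free+total)/pre-dialysis ×100.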

[33] = tested on: Moraxella catarrhalis; test: Antimicrobial activity against Moraxella catarrhalis 1502 after 24 hrs by broth microdilution method; type: functional; details: Moraxella catarrhalis, 1502, 24 h; in short: as §1
[34] = Mean residence time (0 to t) in Sprague-Dawley rat at 5 mg/kg, iv; type: ADME, organism-based; design: dose 5 mg/kg, route intravenous; details: in vivo
[35] = Protein binding in CD1 mouse plasma at 2 uM by equilibrium dialysis; type: ADME, cell-free; details: read-out: PPB (converted)
[36] = tested on: Streptococcus pyogenes; test: Antimicrobial activity against Streptococcus pyogenes 1307006P after 24 hrs by broth microdilution method; type: functional; in short: as §1
[37] = Drug recovery in CD1 mouse plasma at 2 uM by equilibrium dialysis; type: ADME, cell-free; details: read-out: Drug recovery; in short: as §4
[38] = tested on: Staphylococcus epidermidis; test: Antimicrobial activity against Staphylococcus epidermidis after 24 hrs by broth microdilution method; type: functional; in short: as §1
[39] = tested on: Haemophilus influenzae; test: Antimicrobial activity against Haemophilus influenzae H128 after 24 hrs by broth microdilution method; type: functional; details: H128, 24 h; in short: as §1
[40] = biological target: T1, hERG (KCNH2); test: Inhibition of human ERG at 10 uM
[41] = tested on: Staphylococcus aureus; test: Antimicrobial activity against Staphylococcus aureus after 24 hrs by broth microdilution method; type: functional; in short: as §1
[42] = tested on: Staphylococcus aureus; test: Antimicrobial activity against Staphylococcus aureus ATCC 33591 in septicemia mouse model assessed as mortality of host at 10 mg/kg administered intragastrically measured after 14 days relative to control; type: functional; details: ATCC 33591, po, 336 h, route intragastric; in short: as §2

T1 sequence (Q12809 whole entry): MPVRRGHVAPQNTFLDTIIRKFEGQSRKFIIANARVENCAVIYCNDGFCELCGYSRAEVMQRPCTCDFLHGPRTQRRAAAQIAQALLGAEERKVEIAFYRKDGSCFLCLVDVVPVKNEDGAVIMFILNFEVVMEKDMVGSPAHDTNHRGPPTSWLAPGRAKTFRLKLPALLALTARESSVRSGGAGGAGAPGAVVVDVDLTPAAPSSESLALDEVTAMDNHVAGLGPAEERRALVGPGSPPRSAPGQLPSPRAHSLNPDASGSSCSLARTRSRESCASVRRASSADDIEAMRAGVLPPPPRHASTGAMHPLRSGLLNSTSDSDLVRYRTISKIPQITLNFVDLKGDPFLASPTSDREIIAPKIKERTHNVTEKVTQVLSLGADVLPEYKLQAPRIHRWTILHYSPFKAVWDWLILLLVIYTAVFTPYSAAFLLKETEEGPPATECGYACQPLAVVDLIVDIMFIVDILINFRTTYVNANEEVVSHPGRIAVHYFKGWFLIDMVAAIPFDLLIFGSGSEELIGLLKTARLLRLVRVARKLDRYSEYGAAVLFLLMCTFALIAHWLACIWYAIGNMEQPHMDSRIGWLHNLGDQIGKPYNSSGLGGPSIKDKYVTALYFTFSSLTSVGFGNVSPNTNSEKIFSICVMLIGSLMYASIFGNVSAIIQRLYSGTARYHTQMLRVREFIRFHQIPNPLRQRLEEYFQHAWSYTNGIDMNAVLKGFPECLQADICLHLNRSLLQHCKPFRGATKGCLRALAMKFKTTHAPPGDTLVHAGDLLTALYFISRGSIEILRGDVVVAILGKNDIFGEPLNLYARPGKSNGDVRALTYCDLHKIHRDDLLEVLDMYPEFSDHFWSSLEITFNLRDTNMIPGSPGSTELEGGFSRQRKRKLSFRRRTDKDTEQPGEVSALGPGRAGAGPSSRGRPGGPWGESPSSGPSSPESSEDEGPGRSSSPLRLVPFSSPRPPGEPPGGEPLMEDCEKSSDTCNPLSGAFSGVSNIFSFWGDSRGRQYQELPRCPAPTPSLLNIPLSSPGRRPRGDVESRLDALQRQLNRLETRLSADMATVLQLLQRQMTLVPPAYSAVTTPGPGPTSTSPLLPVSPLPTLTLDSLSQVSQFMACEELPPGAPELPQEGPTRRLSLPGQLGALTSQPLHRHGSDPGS

Work on `C=C1C[C@@H](C(=O)Nc2ncc(C)s2)N(C(=O)[C@H](CCCC)CN(O)C=O)C1` yielded an MIC [1] of 0.5 µg/mL (≈ 1.27 µM), an MIC [2] of 4 µg/mL (≈ 10.1 µM) and a mortality at 5 mg/kg [3] of 83%. The bioavailability [4] was 58.9%, the MIC [5] was 64 µg/mL (≈ 162 µM) and the MIC [6] was 2 µg/mL (≈ 5.07 µM). For the same compound, the Tmax [7] was 0.688 h, the MIC [8] was ≤ 0.06 µg/mL and the MIC [9] was 0.0312 µg/mL (≈ 0.0791 µM). The AUC(0-t) [10] was 58100 ng·h/mL, the half-life [11] was 3.21 h and the MIC [12] was 4 µg/mL (≈ 10.1 µM). For the same compound, the MIC [13] was 2 µg/mL (≈ 5.07 µM), the inhibition at 1 µM [14] was -0.35% and the AUC(0-t) [15] was 19800 ng·h/mL. For the same compound, the MIC [16] was 32 µg/mL (≈ 81.1 µM), the clearance [17] was 4.83 mL/min/kg and the half-life [18] was 3.02 h. The MIC [19] was 0.125 µg/mL (≈ 0.317 µM), the ED50 [20] was 19.6 mg/kg and the mortality at 20 mg/kg [21] was 50%. It also gave an MIC [22] of 2 µg/mL (≈ 5.07 µM), an MIC [23] of 0.5 µg/mL (≈ 1.27 µM) and an MIC [24] of 2 µg/mL (≈ 5.07 µM). It also gave a Vd [25] of 0.571 L/kg, an MIC [26] of 64 µg/mL (≈ 162 µM) and an MIC [27] of 1 µg/mL (≈ 2.53 µM). For the same compound, the Cmax [28] was 15700 ng/mL, the AUC(0-inf) [29] was 19800 ng·h/mL and the AUC(0-inf) [30] was 58300 ng·h/mL. For the same compound, the MRT last [31] was 3.41 h, the fraction unbound at 2 µM [32] was 0.01 and the MIC [33] was ≤ 0.06 µg/mL. For the same compound, the MRT last [34] was 2.03 h, the fraction unbound at 2 µM [35] was 0.01 and the MIC [36] was 2 µg/mL (≈ 5.07 µM). It also gave a recovery at 2 µM [37] of 93.7%, an MIC [38] of 0.0625 µg/mL (≈ 0.158 µM) and an MIC [39] of 4 µg/mL (≈ 10.1 µM). The inhibition at 10 µM [40] was -2.98%, the MIC [41] was 0.25 µg/mL (≈ 0.634 µM) and the mortality at 10 mg/kg [42] was 66%.

In the case of `CC(=O)NC[C@H]1CN(c2ccc(N3CCOCC3)c(F)c2)C(=O)O1` [LINEZOLID], the mortality at 5 mg/kg [3] is reported as 83%, the MIC [5] is reported as > 64 µg/mL and the MIC [16] is reported as > 64 µg/mL. For the same compound, the ED50 [20] was 11.9 mg/kg, the mortality at 20 mg/kg [21] was 16% and the MIC [38] was 0.5 µg/mL (≈ 1.48 µM). The mortality at 10 mg/kg [42] was 66%.
